Experimental data: ChEMBL document CHEMBL4261600 (Eur J Med Chem, 2018)

Tests used:
[1] = Apparent volume of distribution in mouse at 3 mg/kg, iv by LC-MS/MS analysis; type: ADME, organism-based; conditions: in vivo, read-out: Vz
Method in brief: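 Non-compartmental PK. Male SD rats 190-210 g, mice and beagle dogs acclimatized one week, fasted 12 h with water, split into iv and po groups (mice 48, rats 6, dogs 6). iv 3/3/2 mg/kg (mice/rats/dogs); po 10/20/10 mg/kg; vehicle DMSO in 5% glucose water. Blood at 2 or 5 to 720 min; plasma protein-precipitated with methanol, caffeine internal standard, LC-MS/MS.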

[2] = test system: Tyrosine-protein kinase ABL1 (Homo sapiens), P00519 [H396P]; assay: Binding affinity to human non-phosphorylated ABL1 H396P mutant (S229 to K512 residues) expressed in mammalian expression system assessed as remaining unbound target protein level at 1000 nM by Kinomescan method relative to control
Method in brief: (§1)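 KINOMEscan competition-binding profiling across the panel of 468 kinases and mutants, with inhibitor tested at 1 μM. Binding is expressed as percent of control, with DMSO as the reference control.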

[3] = test system: Tyrosine-protein kinase ABL1 (Homo sapiens), P00519 [Y253F]; assay: Binding affinity to human phosphorylated ABL1 Y253F mutant (S229 to K512 residues) expressed in mammalian expression system assessed as remaining unbound target protein level at 1000 nM by Kinomescan method relative to control
Method in brief: (§2)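 Single-point competition binding screen across a panel of 468 kinases and mutants, with the inhibitor at 1 μM. Binding is read out as percent of a DMSO control, and targets below 1 percent control were classed as strong binders.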

[4] = test system: Epidermal growth factor receptor (Homo sapiens), P00533 [L858R,T790M]; assay: Binding affinity to human partial length EGFR L858R/T790M double mutant (R669 to V1011 residues) expressed in mammalian expression system assessed as remaining unbound target protein level at 1000 nM by Kinomescan method relative to control; method in brief: as §1
[5] = target: Ephrin type-B receptor 3 (Homo sapiens) (UniProt P54753); assay: Binding affinity to wild-type human partial length EPHB3 (Q599 to T928 residues) expressed in bacterial expression system assessed as remaining unbound target protein level at 1000 nM by Kinomescan method relative to control
[6] = target: Fibroblast growth factor receptor 1 (Homo sapiens) (UniProt P11362); assay: Binding affinity to wild-type human partial length FGFR1 (P357 to V669 residues) expressed in bacterial expression system assessed as remaining unbound target protein level at 1000 nM by Kinomescan method relative to control
Fibroblast growth factor receptor 1 (Homo sapiens), sequence (P11362 22-822 limits assumed): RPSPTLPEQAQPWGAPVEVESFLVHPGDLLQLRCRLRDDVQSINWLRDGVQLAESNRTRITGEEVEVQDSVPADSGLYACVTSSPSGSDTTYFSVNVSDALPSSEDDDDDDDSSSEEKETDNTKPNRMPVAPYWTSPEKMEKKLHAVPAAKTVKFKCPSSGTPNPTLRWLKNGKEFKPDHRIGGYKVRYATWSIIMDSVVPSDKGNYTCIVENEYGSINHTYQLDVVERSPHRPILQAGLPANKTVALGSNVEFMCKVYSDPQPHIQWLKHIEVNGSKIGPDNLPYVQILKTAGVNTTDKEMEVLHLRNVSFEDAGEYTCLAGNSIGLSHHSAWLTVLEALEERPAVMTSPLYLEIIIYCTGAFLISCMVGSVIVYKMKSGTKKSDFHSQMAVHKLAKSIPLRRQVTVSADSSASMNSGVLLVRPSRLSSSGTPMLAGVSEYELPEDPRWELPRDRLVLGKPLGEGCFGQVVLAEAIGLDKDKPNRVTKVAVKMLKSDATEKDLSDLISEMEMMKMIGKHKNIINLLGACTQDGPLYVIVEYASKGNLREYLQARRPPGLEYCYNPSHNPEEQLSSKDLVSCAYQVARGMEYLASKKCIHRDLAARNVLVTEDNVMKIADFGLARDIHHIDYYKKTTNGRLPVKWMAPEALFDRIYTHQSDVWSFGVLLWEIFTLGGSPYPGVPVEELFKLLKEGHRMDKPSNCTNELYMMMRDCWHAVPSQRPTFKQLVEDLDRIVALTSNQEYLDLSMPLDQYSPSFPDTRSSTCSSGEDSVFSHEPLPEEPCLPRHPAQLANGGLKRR
Method in brief: (§3)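 KINOMEscan binding panel of 468 kinases/mutants. Inhibitor was tested at a single concentration of 1 μM. Binding is reported as percent of control, defined relative to a DMSO control.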

[7] = test system: Fibroblast growth factor receptor 3 (Homo sapiens), P22607 [G697C]; assay: Binding affinity to human partial length FGFR3 G697C mutant (R442 to S771 residues) expressed in bacterial expression system assessed as remaining unbound target protein level at 1000 nM by Kinomescan method relative to control; method in brief: as §1
[8] = target: Serine/threonine-protein kinase haspin (Homo sapiens) (UniProt Q8TF76); assay: Binding affinity to wild-type human partial length HASPIN (I452 to K798 residues) expressed in mammalian expression system assessed as remaining unbound target protein level at 1000 nM by Kinomescan method relative to control; method in brief: as §3
Serine/threonine-protein kinase haspin (Homo sapiens), sequence (Q8TF76 whole entry, the tested form may be a part): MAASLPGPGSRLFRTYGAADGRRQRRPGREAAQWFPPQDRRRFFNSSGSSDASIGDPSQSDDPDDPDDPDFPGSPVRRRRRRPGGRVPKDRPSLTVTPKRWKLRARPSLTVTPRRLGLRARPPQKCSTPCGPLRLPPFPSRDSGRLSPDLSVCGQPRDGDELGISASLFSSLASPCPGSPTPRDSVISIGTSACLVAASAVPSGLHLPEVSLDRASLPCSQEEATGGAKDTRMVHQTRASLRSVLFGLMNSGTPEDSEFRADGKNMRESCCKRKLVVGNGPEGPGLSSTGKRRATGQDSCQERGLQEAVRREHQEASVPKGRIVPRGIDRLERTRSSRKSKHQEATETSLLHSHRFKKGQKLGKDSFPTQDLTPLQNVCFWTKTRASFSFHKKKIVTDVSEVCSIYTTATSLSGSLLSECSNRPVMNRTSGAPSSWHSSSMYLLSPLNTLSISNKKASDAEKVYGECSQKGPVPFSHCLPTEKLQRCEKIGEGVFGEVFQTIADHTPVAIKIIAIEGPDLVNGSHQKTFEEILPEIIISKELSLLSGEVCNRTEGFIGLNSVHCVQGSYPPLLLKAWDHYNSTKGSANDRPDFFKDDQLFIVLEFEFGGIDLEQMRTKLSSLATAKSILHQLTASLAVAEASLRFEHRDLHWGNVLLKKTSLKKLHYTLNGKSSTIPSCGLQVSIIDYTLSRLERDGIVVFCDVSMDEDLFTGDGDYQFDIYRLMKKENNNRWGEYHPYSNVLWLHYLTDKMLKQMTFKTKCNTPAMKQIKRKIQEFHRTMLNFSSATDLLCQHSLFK

[9] = target: LIM domain kinase 1 (Homo sapiens) (UniProt P53667); assay: Binding affinity to wild-type human full length LIMK1 (M1 to D647 residues) expressed in bacterial expression system assessed as remaining unbound target protein level at 1000 nM by Kinomescan method relative to control; method in brief: as §2
[10] = target: Serine/threonine-protein kinase MAK (Homo sapiens) (UniProt P20794); assay: Binding affinity to wild-type human partial length MAK (M1 to P314 residues) expressed in bacterial expression system assessed as remaining unbound target protein level at 1000 nM by Kinomescan method relative to control
Serine/threonine-protein kinase MAK (Homo sapiens), sequence (P20794 whole entry, the tested form may be a part): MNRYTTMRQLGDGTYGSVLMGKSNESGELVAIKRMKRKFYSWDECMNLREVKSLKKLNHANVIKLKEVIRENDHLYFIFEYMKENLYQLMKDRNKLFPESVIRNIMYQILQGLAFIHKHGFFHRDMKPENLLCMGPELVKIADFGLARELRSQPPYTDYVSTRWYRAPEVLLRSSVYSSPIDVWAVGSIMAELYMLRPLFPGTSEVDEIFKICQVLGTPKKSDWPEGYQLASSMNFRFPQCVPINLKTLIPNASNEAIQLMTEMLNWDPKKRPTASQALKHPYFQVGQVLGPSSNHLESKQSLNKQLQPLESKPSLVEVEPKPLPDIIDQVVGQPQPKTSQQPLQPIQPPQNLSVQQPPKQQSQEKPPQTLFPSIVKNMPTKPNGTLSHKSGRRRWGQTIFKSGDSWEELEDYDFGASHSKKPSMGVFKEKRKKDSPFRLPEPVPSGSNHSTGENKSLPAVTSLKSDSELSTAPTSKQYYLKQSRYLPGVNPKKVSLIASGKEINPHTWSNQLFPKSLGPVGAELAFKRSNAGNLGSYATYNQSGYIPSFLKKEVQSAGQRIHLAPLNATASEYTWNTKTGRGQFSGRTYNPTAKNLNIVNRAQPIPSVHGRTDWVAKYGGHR

[11] = target: Muscle, skeletal receptor tyrosine-protein kinase (Homo sapiens) (UniProt O15146); assay: Binding affinity to wild-type human partial length MUSK (M553 to V869 residues) expressed in bacterial expression system assessed as remaining unbound target protein level at 1000 nM by Kinomescan method relative to control
[12] = target: Serine/threonine-protein kinase Nek5 (Homo sapiens) (UniProt Q6P3R8); assay: Binding affinity to wild-type human partial length NEK5 (M1 to M279 residues) expressed in bacterial expression system assessed as remaining unbound target protein level at 1000 nM by Kinomescan method relative to control
Serine/threonine-protein kinase Nek5 (Homo sapiens), sequence (Q6P3R8 whole entry, the tested form may be a part, canonical isoform): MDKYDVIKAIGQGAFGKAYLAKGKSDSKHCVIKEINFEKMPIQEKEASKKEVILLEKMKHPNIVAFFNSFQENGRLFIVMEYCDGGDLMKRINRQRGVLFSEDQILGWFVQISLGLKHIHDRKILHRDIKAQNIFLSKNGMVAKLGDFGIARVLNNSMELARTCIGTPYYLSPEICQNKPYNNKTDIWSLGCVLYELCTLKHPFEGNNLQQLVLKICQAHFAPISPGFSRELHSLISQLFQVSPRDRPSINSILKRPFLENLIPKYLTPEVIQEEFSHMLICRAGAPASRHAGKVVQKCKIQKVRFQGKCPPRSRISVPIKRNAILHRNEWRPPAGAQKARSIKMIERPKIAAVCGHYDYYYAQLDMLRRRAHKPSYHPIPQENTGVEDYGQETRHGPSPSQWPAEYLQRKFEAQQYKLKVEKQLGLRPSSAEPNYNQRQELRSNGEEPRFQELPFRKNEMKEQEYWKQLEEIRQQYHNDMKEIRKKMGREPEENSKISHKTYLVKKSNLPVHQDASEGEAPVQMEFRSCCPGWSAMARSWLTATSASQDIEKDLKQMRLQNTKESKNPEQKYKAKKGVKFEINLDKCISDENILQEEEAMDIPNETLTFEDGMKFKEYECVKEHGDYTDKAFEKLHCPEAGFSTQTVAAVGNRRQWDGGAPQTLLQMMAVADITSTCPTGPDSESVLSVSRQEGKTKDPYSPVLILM

[13] = target: Phosphatidylinositol 4,5-bisphosphate 3-kinase catalytic subunit beta isoform (Homo sapiens) (UniProt P42338); assay: Binding affinity to wild-type human partial length PIK3CB (P118 to S1070 residues) expressed in mammalian expression system assessed as remaining unbound target protein level at 1000 nM by Kinomescan method relative to control
Phosphatidylinositol 4,5-bisphosphate 3-kinase catalytic subunit beta isoform (Homo sapiens), sequence (P42338 whole entry, looked up, the tested form may be a part, canonical isoform): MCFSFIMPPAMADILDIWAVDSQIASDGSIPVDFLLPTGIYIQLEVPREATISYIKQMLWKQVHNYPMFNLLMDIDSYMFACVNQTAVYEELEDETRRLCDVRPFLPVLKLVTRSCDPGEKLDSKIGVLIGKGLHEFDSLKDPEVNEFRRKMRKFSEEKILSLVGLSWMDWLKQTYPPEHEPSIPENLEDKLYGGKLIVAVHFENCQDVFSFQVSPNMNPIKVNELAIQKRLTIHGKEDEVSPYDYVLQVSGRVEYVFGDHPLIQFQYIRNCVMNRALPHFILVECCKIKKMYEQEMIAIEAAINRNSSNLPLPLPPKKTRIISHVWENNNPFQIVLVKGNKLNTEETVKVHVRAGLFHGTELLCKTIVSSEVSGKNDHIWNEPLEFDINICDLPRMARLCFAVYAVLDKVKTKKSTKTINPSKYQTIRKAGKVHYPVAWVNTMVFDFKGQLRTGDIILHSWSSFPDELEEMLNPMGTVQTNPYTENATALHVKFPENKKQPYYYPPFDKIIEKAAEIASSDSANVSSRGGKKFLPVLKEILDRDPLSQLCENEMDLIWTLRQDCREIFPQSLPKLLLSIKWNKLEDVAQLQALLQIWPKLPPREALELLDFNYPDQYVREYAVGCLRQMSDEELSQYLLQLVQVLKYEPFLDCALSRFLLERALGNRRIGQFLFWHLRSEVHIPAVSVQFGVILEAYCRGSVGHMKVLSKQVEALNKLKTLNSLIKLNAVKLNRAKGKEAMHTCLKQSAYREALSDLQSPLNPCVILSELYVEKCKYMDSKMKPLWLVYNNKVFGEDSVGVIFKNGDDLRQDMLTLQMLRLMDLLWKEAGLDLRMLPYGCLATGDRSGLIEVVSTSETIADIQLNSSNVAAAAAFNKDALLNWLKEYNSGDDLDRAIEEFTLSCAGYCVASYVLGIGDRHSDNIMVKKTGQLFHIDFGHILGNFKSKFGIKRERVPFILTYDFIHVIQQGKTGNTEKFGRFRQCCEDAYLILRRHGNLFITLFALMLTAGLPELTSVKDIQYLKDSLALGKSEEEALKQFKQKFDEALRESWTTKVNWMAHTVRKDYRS

[14] = target: Serine/threonine-protein kinase pim-2 (Homo sapiens) (UniProt Q9P1W9); assay: Binding affinity to wild-type human partial length PIM2 (M1 to E291 residues) expressed in bacterial expression system assessed as remaining unbound target protein level at 1000 nM by Kinomescan method relative to control
Serine/threonine-protein kinase pim-2 (Homo sapiens), sequence (Q9P1W9 whole entry, looked up, the tested form may be a part): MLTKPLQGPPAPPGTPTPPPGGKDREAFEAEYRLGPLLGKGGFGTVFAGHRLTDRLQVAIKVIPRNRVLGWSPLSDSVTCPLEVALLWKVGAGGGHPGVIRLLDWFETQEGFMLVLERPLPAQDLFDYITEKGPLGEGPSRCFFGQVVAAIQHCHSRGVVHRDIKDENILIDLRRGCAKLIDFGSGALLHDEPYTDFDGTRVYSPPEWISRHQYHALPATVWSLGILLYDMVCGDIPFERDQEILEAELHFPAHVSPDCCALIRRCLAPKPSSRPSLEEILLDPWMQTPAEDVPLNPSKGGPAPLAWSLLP

[15] = target: Protein kinase C epsilon type (Homo sapiens) (UniProt Q02156); assay: Binding affinity to wild-type human partial length PRKCE (A378 to P737 residues) expressed in mammalian expression system assessed as remaining unbound target protein level at 1000 nM by Kinomescan method relative to control
Protein kinase C epsilon type (Homo sapiens), sequence (Q02156 whole entry, the tested form may be a part): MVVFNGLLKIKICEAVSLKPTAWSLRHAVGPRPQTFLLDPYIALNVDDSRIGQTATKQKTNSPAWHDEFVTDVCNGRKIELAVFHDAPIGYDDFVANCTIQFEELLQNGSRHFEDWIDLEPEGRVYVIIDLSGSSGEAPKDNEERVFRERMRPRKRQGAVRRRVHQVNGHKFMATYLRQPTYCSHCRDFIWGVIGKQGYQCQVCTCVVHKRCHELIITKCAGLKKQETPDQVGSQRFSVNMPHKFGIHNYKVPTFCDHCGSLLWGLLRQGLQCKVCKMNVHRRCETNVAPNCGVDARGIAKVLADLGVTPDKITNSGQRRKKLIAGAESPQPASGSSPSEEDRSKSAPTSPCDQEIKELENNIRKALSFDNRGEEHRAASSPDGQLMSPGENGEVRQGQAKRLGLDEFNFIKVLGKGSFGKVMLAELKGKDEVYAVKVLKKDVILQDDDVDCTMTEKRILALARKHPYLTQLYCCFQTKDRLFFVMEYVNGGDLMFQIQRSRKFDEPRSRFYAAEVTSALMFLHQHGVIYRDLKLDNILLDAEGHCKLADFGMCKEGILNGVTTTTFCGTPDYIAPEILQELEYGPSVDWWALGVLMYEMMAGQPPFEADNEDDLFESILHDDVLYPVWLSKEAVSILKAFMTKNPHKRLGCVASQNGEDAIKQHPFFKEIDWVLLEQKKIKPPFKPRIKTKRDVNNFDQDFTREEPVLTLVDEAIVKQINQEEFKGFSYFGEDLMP

[16] = target: Receptor-interacting serine/threonine-protein kinase 4 (Homo sapiens) (UniProt P57078); assay: Binding affinity to wild-type human partial length RIPK4 (M1 to V303 residues) expressed in mammalian expression system assessed as remaining unbound target protein level at 1000 nM by Kinomescan method relative to control
[17] = target: STE20/SPS1-related proline-alanine-rich protein kinase (Homo sapiens) (UniProt Q9UEW8); assay: Binding affinity to wild-type human partial length STK39 (P43 to I357 residues) expressed in mammalian expression system assessed as remaining unbound target protein level at 1000 nM by Kinomescan method relative to control
[18] = target: Serine/threonine-protein kinase 32C (Homo sapiens) (UniProt Q86UX6); assay: Binding affinity to wild-type human partial length YANK3 (M68 to G486 residues) expressed in bacterial expression system assessed as remaining unbound target protein level at 1000 nM by Kinomescan method relative to control
[19] = target: Cyclin-dependent kinase 14/Cyclin-Y (Homo sapiens, UniProt O94921); assay: Inhibition of recombinant GST-tagged human full length CDK14/cyclin Y (2 to end residues); type: protein-complex assay
[20] = target: Cyclin-Y/Cyclin-dependent kinase 16 (Homo sapiens, UniProt Q00536); assay: Inhibition of recombinant GST-tagged inactive state of human CDK16 (108 to end residues)/cyclin Y (2 to end residues); type: protein-complex assay
Homo sapiens = organism: Homo sapiens; assay: Selectivity ratio of IC50 for recombinant full length His-tagged human CDK8/CyclinC to IC50 for recombinant full length His-tagged human CDK9/CyclinT1

COCCN[C@H]1CC[C@H](Nc2cc(-c3csc(NCC4(C#N)CCOCC4)n3)c(Cl)cn2)CC1
Vd [1]: 18.2 L/kg
Activity [2]: 75%
Activity [3]: 87%
Activity [4]: 100%
Activity [5]: 100%
Activity [6]: 95%
Activity [7]: 60%
Activity [8]: 94%
Activity [9]: 90%
Activity [10]: 100%
Activity [11]: 100%
Activity [12]: 90%
Activity [13]: 100%
Activity [14]: 53%
Activity [15]: 93%
Activity [16]: 100%
Activity [17]: 57%
Activity [18]: 90%
IC50 [19]: 1680 nM
IC50 [20]: 292 nM
Ratio IC50 (Homo sapiens): > 1000
